# Laboratory results published in PubChem BioAssay AID1480 (NMMLSC, 2009).
# The list shows a part of the results. A number with no mark means an inactive call.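 Rule for the calls: active = fluorescence in ABCG2-expressing cells above the plate's control-well mean plus 3 SD (cut at about 15 in these data); inactive = the rest.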
# Test: compound autofluorescence in ABCG2-expressing IgMXP3 cells, confirmation, artefact control for ABC transporter inhibitor project, cell-based, 488/530 nm, flow cytometry (AID 1480)
# Conditions: compound autofluorescence 488/530 nm, at 6.6 µM, active compounds read high
# Procedure, shortened: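 Material: ABCG2-expressing drug-resistant IgMXP3 cells | Input: 3 million cells/mL final | Medium: JC-1 kit assay buffer | Probe or stimulus: no JC-1 substrate | Times: Cell–compound exposure 10 min, 25 °C, end-over-end rotation | Measured by: High-throughput flow cytometry, green FL1 channel fluorescence | Evaluation: Compound-well median cell fluorescence minus DMSO-well median fluorescence | Benchmarks: DMSO-only wells as cell background reference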
compound,measurement,value
COC(=O)COc1cc(C)cc2oc(=O)c3c(c12)CCCC3,fluorescence,1.36
